{"source": "the RNAGym collection of RNA variant scans (doi:10.1126/science.aae0568)", "parents": {"B1": {"name": "tRNA (parent)", "chain": "GUUCCGUUGGCGUAAUGGUAACGCGUCUCCCUCCUAAGGAGAAGACUGCGGGUUCGAGUCCCGUACGGAACG"}}, "note": "Variants at the floor of the assay were thinned out."}
{"variants_of": "B1", "experiment": "yeast fitness relative to wild type (ratio to wild type); higher = fitter; tRNA-Arg(CCU), competitive growth, 37 C, YPD", "summary_of_the_method": "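Start and end populations of a pooled competition were compared by 100-nucleotide paired-end sequencing of gene amplicons. The Saccharomyces cerevisiae strains carried tRNA-Arg(CCU) gene variants at the native genomic locus, synthesised with a 3% per-site mutation rate at 69 sites, and competed in YPD at 37°C for 24 hours in six parallel replicates. Darwinian fitness relative to wild type was based on the change in genotype frequencies. Genotypes required ≥ 100 starting reads, and estimates < 0.5 were set to 0.5.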"}
{"variant": "U2A C4A G18C U47A C55U", "yeast fitness": 0.793}
{"variant": "U2A G23A C29G G58C C60U C66G", "yeast fitness": "≤ 0.5"}
{"variant": "U2A G6C U16C C24U", "yeast fitness": 0.523}
{"variant": "U2A C30G A37U U53A C55U A57U", "yeast fitness": 0.574}
{"variant": "U2A C5U G41A", "yeast fitness": "≤ 0.5"}
{"variant": "U2A C5U A15G C34U G41C C55A", "yeast fitness": "≤ 0.5"}
{"variant": "U2A G68U", "yeast fitness": 0.773}
{"variant": "U2A G9C U16G U32G G52A G63C C66U", "yeast fitness": "≤ 0.5"}
{"variant": "U2A U7C G25A A36U", "yeast fitness": "≤ 0.5"}
{"variant": "U2A G25A", "yeast fitness": 0.828}
{"variant": "U2A G9A U13A U35G A70C", "yeast fitness": "≤ 0.5"}
{"variant": "U2A C22G G25C C61G", "yeast fitness": 0.703}
{"variant": "U2A C22G G25C C61U", "yeast fitness": "≤ 0.5"}
{"variant": "U2A C11U G58C", "yeast fitness": 0.678}
{"variant": "U2A G48C A65C", "yeast fitness": 0.593}
{"variant": "U2A C29G C30G C49A G56C C61U", "yeast fitness": 0.749}
{"variant": "U2A C31G C60G U64G", "yeast fitness": 0.532}
{"variant": "U2A C31U A40C C55G G68A A69U", "yeast fitness": "≤ 0.5"}
{"variant": "U2A C4G G9A G44A U54C", "yeast fitness": "≤ 0.5"}
{"variant": "U2A U3A G39A A42C", "yeast fitness": "≤ 0.5"}
{"variant": "U2A C46G C49U", "yeast fitness": 0.686}
{"variant": "U2A G50C A57G", "yeast fitness": "≤ 0.5"}
{"variant": "U2A C31A G48A", "yeast fitness": 0.619}
{"variant": "U2A G12C G23C", "yeast fitness": "≤ 0.5"}
{"variant": "U2A C49A", "yeast fitness": 0.637}
{"variant": "U2A C49G", "yeast fitness": 0.812}
{"variant": "U2A G9A U19C", "yeast fitness": 1.03}
{"variant": "U2A G12C C29U G51A G56A A57G G63C", "yeast fitness": "≤ 0.5"}
{"variant": "U2A G9A C34U C49G G52C C55U C62G", "yeast fitness": "≤ 0.5"}
{"variant": "U2A C11G G17A A20U C33G G38C", "yeast fitness": "≤ 0.5"}
{"variant": "U2A C30A C61U", "yeast fitness": "≤ 0.5"}
{"variant": "U2A C4U G10C C29U U32A A43U", "yeast fitness": "≤ 0.5"}
{"variant": "U2A C4U G25C C49U C61U", "yeast fitness": 0.581}
{"variant": "U2A A57C", "yeast fitness": 0.607}
{"variant": "U2A C60U A65U", "yeast fitness": "≤ 0.5"}
{"variant": "U2A C11G", "yeast fitness": 0.647}
{"variant": "U2A C11A", "yeast fitness": 0.614}
{"variant": "U2A C33G A36C", "yeast fitness": "≤ 0.5"}
{"variant": "U2A G6A U7C G25A A36U C60A C62G", "yeast fitness": "≤ 0.5"}
{"variant": "U2A G9C U16G C24U G68C", "yeast fitness": "≤ 0.5"}
{"variant": "U2A G12A C30A A43U C60A G67A", "yeast fitness": "≤ 0.5"}
{"variant": "U2A G6A A36C", "yeast fitness": 0.666}
{"variant": "U2A G10C C27A A37U C49A G56A", "yeast fitness": "≤ 0.5"}
{"variant": "U2A C4A U13C A42G C61U", "yeast fitness": "≤ 0.5"}
{"variant": "U2A G9A U19A A20U", "yeast fitness": 0.622}
{"variant": "U2A C60G A70U", "yeast fitness": "≤ 0.5"}
{"variant": "U2A C60G A70C", "yeast fitness": 0.532}
{"variant": "U2A C4G C5G G25A C30G C34A C49G", "yeast fitness": "≤ 0.5"}
{"variant": "U2A G39A U47A C49U U54A", "yeast fitness": "≤ 0.5"}
{"variant": "U2A C5G A37U C49U C61U", "yeast fitness": "≤ 0.5"}
{"variant": "U2A C5G C24U C30G A70C", "yeast fitness": 0.54}
{"variant": "U2A C30G G58C C66G", "yeast fitness": "≤ 0.5"}
{"variant": "U2A C5A C11U C27G C60A", "yeast fitness": "≤ 0.5"}
{"variant": "U2A C27G C31U", "yeast fitness": 0.539}
{"variant": "U2A C5U U47A G52A", "yeast fitness": "≤ 0.5"}
{"variant": "U2A U7A U32A", "yeast fitness": "≤ 0.5"}
{"variant": "U2A C11U U19G", "yeast fitness": 0.647}
{"variant": "U2A C11G C49A A70G", "yeast fitness": "≤ 0.5"}
{"variant": "U2A C24G U32A U54C G56A", "yeast fitness": "≤ 0.5"}
{"variant": "U2A C34G G58C C66U", "yeast fitness": "≤ 0.5"}
{"variant": "U2A G39A A69G", "yeast fitness": 0.599}
{"variant": "U2A C30U A57G", "yeast fitness": "≤ 0.5"}
{"variant": "U2A G23A C29G A40C C55G", "yeast fitness": "≤ 0.5"}
{"variant": "U2A G41C", "yeast fitness": 0.757}
{"variant": "U2A A43G", "yeast fitness": 0.988}
{"variant": "U2A A43U", "yeast fitness": 0.956}
{"variant": "U2A C5G A14G C30G C46U", "yeast fitness": "≤ 0.5"}
{"variant": "U2A C11G G25A C49A", "yeast fitness": 0.553}
{"variant": "U2A C33G A42C", "yeast fitness": 0.509}
{"variant": "U2A C4A U19G", "yeast fitness": "≤ 0.5"}
{"variant": "U2A G18C G23A G25C A37G A43C C55G G68A", "yeast fitness": 0.558}
{"variant": "U2A C49U A57U", "yeast fitness": "≤ 0.5"}
{"variant": "U2A G6A C11U C31G G51A G67A", "yeast fitness": "≤ 0.5"}
{"variant": "U2A U3C G6A C66G", "yeast fitness": "≤ 0.5"}
{"variant": "U2A C30G U53C A57U C60U", "yeast fitness": "≤ 0.5"}
{"variant": "U2A C61U G67C", "yeast fitness": "≤ 0.5"}
{"variant": "U2A C5U U64C", "yeast fitness": 1.06}
{"variant": "U2A C11G A21G A65G", "yeast fitness": "≤ 0.5"}
{"variant": "U2A C4G G38C A45U G50C G52A", "yeast fitness": 0.849}
{"variant": "U2A C11G U54C C61G", "yeast fitness": "≤ 0.5"}
{"variant": "U2A G9U A20G", "yeast fitness": "≤ 0.5"}
{"variant": "U2A A42U", "yeast fitness": 0.864}
{"variant": "U2A A42G", "yeast fitness": 0.74}
{"variant": "U2A C31A A69U", "yeast fitness": 0.604}
